LEDGF integ inh = blocks HIV-1 LEDGF/p75-dependent DNA integration | TR-FRET IN-LEDGF/p75 DNA integration, Eu/Cy5 | inhibition, % at 3.7 µM | 370,000 tested, 0.64% active | AID 743269;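 active = inhibition above the screen-wide mean plus 3 SD, cut at about 13% in these data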;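 note: signal is the Cy5 over europium emission ratio at 671 and 618 nm; 0% = plate median of compound wells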
UHRF1 MBD2 ctr = UHRF1 methyl-DNA binding inhibition; Q96T88; UHRF1 binding to methylated oligo, TR-FRET; inhibition, % at 4.4 µM; 370,000 tested, 0.75% active; in the data active = inhibition above about 21%;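 note: UHRF1 SRA domain binding a hemimethylated CpG hairpin DNA probe; 0% = median of test compound wells and 100% = reference inhibitor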
TDP2 inh = TDP2 (human) inhibition, absorbance primary screen; O95551; recombinant TDP2, T5PNP hydrolysis, p-nitrophenol absorbance 415 nm; inhibition, % at 12.8 µM; 370,000 tested, 0.34% active; AID 720702;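 active = inhibition above the mean of all tested compounds plus 3 SD, set per campaign, cut at about 25% in these data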;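 note: 0% = DMSO with enzyme and 100% = buffer with substrate but no TDP2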
Target sequence (O95551 whole entry, looked up): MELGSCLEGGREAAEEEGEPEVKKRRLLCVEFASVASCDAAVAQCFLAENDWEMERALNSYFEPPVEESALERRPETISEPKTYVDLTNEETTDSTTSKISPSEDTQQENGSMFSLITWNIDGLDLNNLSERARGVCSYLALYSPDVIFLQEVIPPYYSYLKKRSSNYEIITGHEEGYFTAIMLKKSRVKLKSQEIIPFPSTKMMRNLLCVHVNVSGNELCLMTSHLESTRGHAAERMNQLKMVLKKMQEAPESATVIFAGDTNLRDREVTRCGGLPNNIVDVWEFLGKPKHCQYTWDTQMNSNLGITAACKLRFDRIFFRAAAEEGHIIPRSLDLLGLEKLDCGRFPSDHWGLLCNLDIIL
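System – recombinant human TDP2 · Quantity – TDP2 enzyme at 120 nM final · Doses – single concentration, 12.8 µM nominal, with 1% DMSO · Incubation – 2 h at 37 °C · Measured by – epi absorbance of p-nitrophenol freed from T5PNP by hydrolysis · Read-out – % inhibition relative to enzyme-containing and enzyme-free wells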
MBD2 DNA inh = blocks human MBD2 binding to methylated DNA. 370,000 tested, 0.31% active. TR-FRET, MBD2 binding to methylated oligonucleotide. inhibition, % at 4.4 µM. Q9UBB5; in the data active = inhibition above about 13%
NSD2 inh = inhibitors of human histone methyltransferase NSD2. NSD2 peptide methylation, AlphaScreen, 120 min. inhibition, % at 12.5 µM. 310,000 tested, 0.54% active. O96028; in the data active = inhibition above about 50%
Casp6 inh = blocks human caspase-6 cleavage activity | P55212 | purified caspase-6, Z-VEID-R110 cleavage fluorescence | inhibition, % at 12.5 µM | 350,000 tested, 0.53% active | AID 686996;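 active = mean inhibition across replicates at least about 35%, with every replicate also reaching that limit, limit read from the data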;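 note: 0% = median of neutral control wells and 100% = no fluorescence left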
Target sequence (P55212 24-179 limits assumed): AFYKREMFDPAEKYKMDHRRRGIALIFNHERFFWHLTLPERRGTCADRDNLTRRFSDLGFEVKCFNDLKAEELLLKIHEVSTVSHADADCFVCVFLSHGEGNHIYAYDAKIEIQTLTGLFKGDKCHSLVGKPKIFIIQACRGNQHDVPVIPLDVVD
Target sequence (P55212 194-293 limits assumed): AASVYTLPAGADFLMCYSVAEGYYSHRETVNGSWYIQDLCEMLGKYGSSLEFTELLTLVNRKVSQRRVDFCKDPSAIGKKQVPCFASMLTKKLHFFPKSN
IN multimer up = activates HIV-1 integrase multimerization in LEDGF counter-screen; AID 1053131; 2,000 tested, 17% active; activation, % at 7.7 µM; TR-FRET HIV-1 integrase multimerization, biochemical; shares compounds with LEDGF integ inh; in the data active = activation above about 8.9%
TRFRET interf = TR-FRET optical interference, LEDGF/p75 integration counter-screen; shares compounds with LEDGF integ inh; TR-FRET optical interference counterscreen, HIV-1 IN multimerization; inhibition, % at 7.7 µM; 2,000 tested, under 10 active; AID 1053135;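 active = inhibition above the mean over all tested compounds plus 3 SD, which no compound reached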;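 note: 0% = integrase with antibodies and DMSO and 100% = antibodies without integrase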
LEDGF integ conf = LEDGF/p75-dependent HIV-1 integration inhibition, confirmation; inhibition, % at 3.7 µM; 2,000 tested, 36% active; TR-FRET LEDGF/p75-dependent HIV-1 integration, biochemical; shares compounds with LEDGF integ inh; in the data active = inhibition above about 14%
An asterisk follows results filed as active. Shown are actives, neighbours in structure and some others; about 1.9% of the full set was active somewhere.

`c1ccc(-c2cn3nc(-c4ccccc4)cnc3n2)cc1` gave LEDGF integ inh 90*, UHRF1 MBD2 ctr 0, TDP2 inh 12, MBD2 DNA inh -2, NSD2 inh -1, IN multimer up -1, TRFRET interf 2 and LEDGF integ conf -3.
`O=c1cc(-c2ccc(O)c(O)c2)oc2c(C3O[C@H](CO)[C@@H](O)[C@H](O)[C@H]3O)c(O)cc(O)c12` (some centres not stated) gave LEDGF integ inh 68*, UHRF1 MBD2 ctr -6, TDP2 inh -12, MBD2 DNA inh 0, Casp6 inh 12, IN multimer up 81*, TRFRET interf -410 and LEDGF integ conf 90*.
`CO[C@H]1CN(C)C(=O)c2cc(NS(=O)(=O)c3ccccc3C)ccc2OC[C@@H](C)N(S(C)(=O)=O)C[C@@H]1C` gave Casp6 inh -4.
COC1=CC(=O)C(C2CC(=O)c3c(O)cc(O)cc3O2)=CC1=O (configuration not stated) was read as LEDGF integ inh 46*, UHRF1 MBD2 ctr 9, TDP2 inh 6, MBD2 DNA inh 5, NSD2 inh 15, Casp6 inh 44*, IN multimer up 46*, TRFRET interf -233 and LEDGF integ conf 24*.
Screening COc1ccc(S(=O)(=O)/N=C2/NC(=O)/C(=C\c3ccco3)S2)cc1 returned LEDGF integ inh 9, UHRF1 MBD2 ctr 20, TDP2 inh 4, MBD2 DNA inh 1 and NSD2 inh 17.
For O=C(/C=C/c1ccc(F)cc1)N1CCCN(C(=O)/C=C/c2ccc(F)cc2)CC1 the results were LEDGF integ inh 25*, UHRF1 MBD2 ctr 6, TDP2 inh 8, MBD2 DNA inh 3, NSD2 inh -2, IN multimer up 0, TRFRET interf 1 and LEDGF integ conf 0.
`CO[C@H]1CN(C)C(=O)c2ccc(NC(=O)C3CCCCC3)cc2OC[C@H](C)N(C(=O)c2ccccc2)C[C@H]1C` gave Casp6 inh 0.
O=C(NCc1cccs1)c1ccc2sc([C@@H]3O[C@H](CO)[C@H](O)[C@H](O)[C@H]3O)nc2c1 was read as LEDGF integ inh 33*, UHRF1 MBD2 ctr 1, TDP2 inh -7, MBD2 DNA inh -3, NSD2 inh -6, Casp6 inh 5, IN multimer up -1, TRFRET interf 3 and LEDGF integ conf -10.
CN1CCN(C(c2ccc(Br)cc2)c2cc(Cl)c3cccnc3c2O)CC1 (configuration not stated) was read as LEDGF integ inh 40*, UHRF1 MBD2 ctr -12, TDP2 inh -18, MBD2 DNA inh 0, NSD2 inh 5, Casp6 inh -4, IN multimer up -3, TRFRET interf 15 and LEDGF integ conf 2.
COc1cccc(C(=O)NCC2CCCN(C(=O)Cc3cccc(C)c3)C2)c1OC (configuration not stated) was read as LEDGF integ inh -1, UHRF1 MBD2 ctr -1, TDP2 inh 6, MBD2 DNA inh 1, NSD2 inh -2 and Casp6 inh 0.
CCN(Cc1ccccc1)S(=O)(=O)c1c(C)n(C)c(=O)n(C)c1=O was read as LEDGF integ inh 1, UHRF1 MBD2 ctr -5, TDP2 inh -1, MBD2 DNA inh -4, NSD2 inh 1 and Casp6 inh 1.
`COc1ccc(CCC(=O)Nc2ccc(S(=O)(=O)Nc3ncccn3)cc2)cc1` gave LEDGF integ inh -4, UHRF1 MBD2 ctr -2, TDP2 inh -4, MBD2 DNA inh 2, NSD2 inh -1 and Casp6 inh -2.
Screening CCCC#Cc1ccc2c(c1)O[C@H](CN(C)C(=O)c1ccccn1)[C@@H](C)CN([C@@H](C)CO)S2(=O)=O returned Casp6 inh 5.
Screening O=C(N/N=C\C=C\c1ccc([N+](=O)[O-])o1)c1cccs1 returned LEDGF integ inh 36*, UHRF1 MBD2 ctr 43*, TDP2 inh -16, MBD2 DNA inh 9, NSD2 inh 3, Casp6 inh 56*, IN multimer up 11*, TRFRET interf -38 and LEDGF integ conf 57*.
For CC(=O)Nc1ccc(NC(=O)CSc2nnc(-c3ccco3)o2)cc1 the results were LEDGF integ inh 6, UHRF1 MBD2 ctr 3, TDP2 inh -12, MBD2 DNA inh 0, NSD2 inh -3 and Casp6 inh -2.
`Cc1cc(C)c2sc(N(CCCN(C)C)C(=O)c3ccc(S(=O)(=O)N4CCc5ccccc5C4)cc3)nc2c1` gave NSD2 inh 1.
For CC1CC2(CCCC2)Nc2ccc(F)cc21 (configuration not stated) the results were LEDGF integ inh 0, UHRF1 MBD2 ctr 2, TDP2 inh 4, MBD2 DNA inh 2, NSD2 inh 1 and Casp6 inh 1.
O=C(C[C@H]1CC[C@@H]2[C@H](COC[C@H](O)CN2Cc2cccc(-c3ccncc3)c2)O1)N1CCCCC1 was read as Casp6 inh 0.
`Cc1cccc2nc(CSCc3ccco3)cn12` gave LEDGF integ inh 16*, UHRF1 MBD2 ctr 5, TDP2 inh 4, MBD2 DNA inh -1, NSD2 inh 0, IN multimer up -2, TRFRET interf 10 and LEDGF integ conf 13.
For COc1cc(C(=S)N2CCOCC2)ccc1OS(=O)(=O)c1ccc(C)cc1 the results were LEDGF integ inh 20*, UHRF1 MBD2 ctr 1, TDP2 inh -14, MBD2 DNA inh 1, NSD2 inh -1, Casp6 inh -4, IN multimer up 0, TRFRET interf -1 and LEDGF integ conf -5.
Screening COc1ccc2[nH]c(=O)c(CN(C(=O)C(C)C)c3ccccc3OC)cc2c1 returned LEDGF integ inh 19*, UHRF1 MBD2 ctr 2, TDP2 inh 10, MBD2 DNA inh -6, NSD2 inh 25, Casp6 inh 1, IN multimer up 1, TRFRET interf -6 and LEDGF integ conf -15.
`N#CC1=C(N)Oc2cc(O)c(C=Nc3ccccc3)cc2C1c1ccccc1` (configuration not stated) gave LEDGF integ inh 20*, UHRF1 MBD2 ctr -1, TDP2 inh 0, MBD2 DNA inh 2, NSD2 inh 4, Casp6 inh 2, IN multimer up 3, TRFRET interf -15 and LEDGF integ conf 19*.
